Tests used:
[1] = tested on: MDA-MB-468; assay: Cytotoxicity against human MDA-MB-468 cells assessed as cell growth at 10^-5 M after 48 hrs by SRB assay; assay type: functional; conditions: MDA-MB-468, 48 h, read-out: Activity
Outline: (§1)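 NCI 60-cell-line primary one-dose screen across nine tumour subpanels. Compound added at a single concentration of 10^-5 M and cultures incubated 48 h. Endpoint was sulforhodamine B protein staining read spectrophotometrically, with growth expressed as percent of untreated control cells.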

[2] = tested on: BT-549; assay: Cytotoxicity against human BT549 cells assessed as cell growth at 10^-5 M after 48 hrs by SRB assay; assay type: functional; conditions: BT-549, 48 h, read-out: Activity; outline: as §1
[3] = tested on: MDA-MB-231; assay: Cytotoxicity against human MDA-MB-231 cells assessed as cell growth at 10^-5 M after 48 hrs by SRB assay; assay type: functional; conditions: MDA-MB-231, 48 h, read-out: Activity; outline: as §1
[4] = tested on: MCF7; assay: Cytotoxicity against human MCF7 cells assessed as cell growth at 10^-5 M after 48 hrs by SRB assay; assay type: functional; conditions: MCF7, 48 h, read-out: Activity; outline: as §1
[5] = tested on: UO-31; assay: Cytotoxicity against human UO31 cells assessed as cell growth at 10^-5 M after 48 hrs by SRB assay; assay type: functional; conditions: UO-31, 48 h, read-out: Activity
Outline: (§2)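 NCI-60 one-dose screen across nine tumour subpanels. Each agent added once at 10^-5 M, cultures incubated 48 h. Endpoint is sulforhodamine B protein staining read spectrophotometrically. Output is percent growth of treated cells relative to untreated controls.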

[6] = tested on: RXF 393; assay: Cytotoxicity against human RXF393 cells assessed as cell growth at 10^-5 M after 48 hrs by SRB assay; assay type: functional; conditions: RXF 393, 48 h, read-out: Activity; outline: as §1
[7] = tested on: ACHN; assay: Cytotoxicity against human ACHN cells assessed as cell growth at 10^-5 M after 48 hrs by SRB assay; assay type: functional; conditions: read-out: Activity; outline: as §1
[8] = tested on: CAKI-1; assay: Cytotoxicity against human CAKI-1 cells assessed as cell growth at 10^-5 M after 48 hrs by SRB assay; assay type: functional; conditions: CAKI-1, 48 h, read-out: Activity; outline: as §1
[9] = tested on: A498; assay: Cytotoxicity against human A498 cells assessed as cell growth at 10^-5 M after 48 hrs by SRB assay; assay type: functional; conditions: A498, 48 h, read-out: Activity; outline: as §1
[10] = tested on: OVCAR-5; assay: Cytotoxicity against human OVCAR5 cells assessed as cell growth at 10^-5 M after 48 hrs by SRB assay; assay type: functional; conditions: OVCAR-5, 48 h, read-out: Activity; outline: as §1
[11] = tested on: UACC-257; assay: Cytotoxicity against human UACC257 cells assessed as cell growth at 10^-5 M after 48 hrs by SRB assay; assay type: functional; conditions: UACC-257, 48 h, read-out: Activity; outline: as §2
[12] = tested on: Malme-3M; assay: Cytotoxicity against human MALME-3M cells assessed as cell growth at 10^-5 M after 48 hrs by SRB assay; assay type: functional; conditions: read-out: Activity; outline: as §1
[13] = tested on: U-251; assay: Cytotoxicity against human U251 cells assessed as cell growth at 10^-5 M after 48 hrs by SRB assay; assay type: functional; conditions: U-251, 48 h, read-out: Activity; outline: as §2
[14] = tested on: SNB-19; assay: Cytotoxicity against human SNB19 cells assessed as cell growth at 10^-5 M after 48 hrs by SRB assay; assay type: functional; conditions: SNB-19, 48 h, read-out: Activity; outline: as §2
[15] = tested on: SF-268; assay: Cytotoxicity against human SF268 cells assessed as cell growth at 10^-5 M after 48 hrs by SRB assay; assay type: functional; conditions: SF-268, 48 h, read-out: Activity; outline: as §1
[16] = tested on: SF-295; assay: Cytotoxicity against human SF295 cells assessed as cell growth at 10^-5 M after 48 hrs by SRB assay; assay type: functional; conditions: SF-295, 48 h, read-out: Activity; outline: as §1
[17] = tested on: SW-620; assay: Cytotoxicity against human SW620 cells assessed as cell growth at 10^-5 M after 48 hrs by SRB assay; assay type: functional; conditions: SW-620, 48 h, read-out: Activity; outline: as §2
[18] = tested on: KM12; assay: Cytotoxicity against human KM12 cells assessed as cell growth at 10^-5 M after 48 hrs by SRB assay; assay type: functional; conditions: KM12, 48 h, read-out: Activity; outline: as §1
[19] = tested on: HT-29; assay: Cytotoxicity against human HT-29 cells assessed as cell growth at 10^-5 M after 48 hrs by SRB assay; assay type: functional; conditions: HT-29, 48 h, read-out: Activity; outline: as §1
[20] = tested on: HCT-116; assay: Cytotoxicity against human HCT116 cells assessed as cell growth at 10^-5 M after 48 hrs by SRB assay; assay type: functional; conditions: HCT-116, 48 h, read-out: Activity; outline: as §1
[21] = tested on: COLO 205; assay: Cytotoxicity against human COLO205 cells assessed as cell growth at 10^-5 M after 48 hrs by SRB assay; assay type: functional; conditions: COLO 205, 48 h, read-out: Activity; outline: as §1
[22] = tested on: HCC 2998; assay: Cytotoxicity against human HCC2998 cells assessed as cell growth at 10^-5 M after 48 hrs by SRB assay; assay type: functional; conditions: HCC 2998, 48 h, read-out: Activity; outline: as §1
[23] = Cytotoxicity against human EKVX cells assessed as cell growth at 10^-5 M after 48 hrs by SRB assay; assay type: functional; conditions: read-out: Activity; outline: as §1
[24] = tested on: SR; assay: Cytotoxicity against human SR cells assessed as cell growth at 10^-5 M after 48 hrs by SRB assay; assay type: functional; conditions: read-out: Activity; outline: as §2
[25] = tested on: RPMI-8226; assay: Cytotoxicity against human RPMI8226 cells assessed as cell growth at 10^-5 M after 48 hrs by SRB assay; assay type: functional; conditions: RPMI-8226, 48 h, read-out: Activity; outline: as §1
[26] = tested on: MOLT-4; assay: Cytotoxicity against human MOLT4 cells assessed as cell growth at 10^-5 M after 48 hrs by SRB assay; assay type: functional; conditions: MOLT-4, 48 h, read-out: Activity; outline: as §1
[27] = tested on: CCRF-CEM; assay: Cytotoxicity against human CCRF-CEM cells assessed as cell growth at 10^-5 M after 48 hrs by SRB assay; assay type: functional; conditions: read-out: Activity; outline: as §1
[28] = Induction of nitric oxide release in phosphate buffer at pH 7.4 at 0.1 mM after 6 hrs by Griess method in presence of 0.5 mM of N-acetylcysteine; assay type: physicochemical; conditions: pH 7.4, 6 h, 100 µM
Outline: (§3)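 Compound in DMF diluted to final 10^-4 M in 1:1 50 mM phosphate buffer pH 7.4/MeOH with 5×10^-4 M N-acetylcysteine, 37 °C. Aliquot mixed with Griess reagent, 10 min at room temperature, A546 read. Nitrite quantified against sodium nitrite standards (10–80 nmol/mL); NO expressed as mol/mol. n = 4 reaction mixtures per compound.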

[29] = Induction of nitric oxide release in phosphate buffer at pH 7.4 at 0.1 mM after 5 hrs by Griess method in presence of 0.5 mM of N-acetylcysteine; assay type: physicochemical; conditions: pH 7.4, 5 h, 100 µM; outline: as §3
[30] = Induction of nitric oxide release in phosphate buffer at pH 7.4 at 0.1 mM after 3 hrs by Griess method in presence of 0.5 mM of N-acetylcysteine; assay type: physicochemical; conditions: pH 7.4, 3 h, 100 µM; outline: as §3
[31] = Induction of nitric oxide release in phosphate buffer at pH 7.4 at 0.1 mM after 1 hr by Griess method in presence of 0.5 mM of N-acetylcysteine; assay type: physicochemical; conditions: pH 7.4, 1 h, 100 µM; outline: as §3
[32] = tested on: HOP-92; assay: Cytotoxicity against human HOP92 cells assessed as cell growth at 10^-5 M after 48 hrs by SRB assay; assay type: functional; conditions: HOP-92, 48 h, read-out: Activity; outline: as §1

| SMILES | growth at 10 µM [1] [%] | growth at 10 µM [2] [%] | growth at 10 µM [3] [%] | growth at 10 µM [4] [%] | growth at 10 µM [5] [%] | growth at 10 µM [6] [%] | growth at 10 µM [7] [%] | growth at 10 µM [8] [%] | growth at 10 µM [9] [%] | growth at 10 µM [10] [%] | growth at 10 µM [11] [%] | growth at 10 µM [12] [%] | growth at 10 µM [13] [%] | growth at 10 µM [14] [%] | growth at 10 µM [15] [%] | growth at 10 µM [17] [%] | growth at 10 µM [18] [%] | growth at 10 µM [19] [%] | growth at 10 µM [20] [%] | growth at 10 µM [21] [%] | further results |
| --- | --- | --- | --- | --- | --- | --- | --- | --- | --- | --- | --- | --- | --- | --- | --- | --- | --- | --- | --- | --- | --- |
| O/N=C(/CSc1nnc(-c2ccccc2)n1-c1ccccc1)c1ccccc1 | 93 | 111 | 68.4 | 129 | 77.4 | 108 | 117 | 85.4 | 49.5 | 125 | 87.6 | 100 | 82.3 | 84.8 | 104 | 98.8 | 97.5 | 91.6 | 92.3 | 107 | growth at 10 µM [16]: 88%; growth at 10 µM [22]: 121%; growth at 10 µM [23]: 95.4%; growth at 10 µM [24]: 92.8%; growth at 10 µM [25]: 85.6%; growth at 10 µM [26]: 84.8%; growth at 10 µM [27]: 91%; Activity [28]: 0.09 mol/mol; Activity [29]: 0.15 mol/mol; Activity [30]: 0.12 mol/mol; Activity [31]: 0.06 mol/mol |
| COc1ccc(-c2nnc(SC/C(=N/O)c3ccccc3)n2-c2ccccc2)cc1 | 96.5 | 90.5 | 117 | 104 | 87.1 | 108 | 107 | 96.5 | 73.8 | 109 | 98 | 96.5 | 98.6 | 97.3 | 117 | 114 | 112 | 95.1 | 93.2 | 116 | growth at 10 µM [16]: 89.5%; growth at 10 µM [22]: 112%; growth at 10 µM [32]: 101%; growth at 10 µM [23]: 102%; growth at 10 µM [24]: 75.9%; growth at 10 µM [25]: 73.5%; growth at 10 µM [26]: 70.3%; growth at 10 µM [27]: 83.5%; Activity [28]: 0.12 mol/mol; Activity [29]: 0.15 mol/mol; Activity [30]: 0.09 mol/mol; Activity [31]: 0.08 mol/mol |
| COc1ccc(-c2nnc(SC/C(=N/O)c3ccccc3)n2-c2ccccc2)cc1OC | 107 | 92.4 | 87.5 | 100 | 80.1 | 102 | 95.4 | 98.4 | 94.2 | 100 | 101 | 93.7 | 101 | 101 | 110 | 110 | 99.8 | 97.5 | 92 | 100 | growth at 10 µM [22]: 114%; growth at 10 µM [32]: 86.5%; growth at 10 µM [23]: 101%; growth at 10 µM [24]: 85.1%; growth at 10 µM [25]: 69.4%; growth at 10 µM [26]: 81.8%; growth at 10 µM [27]: 84.4%; Activity [28]: 0.17 mol/mol; Activity [29]: 0.23 mol/mol; Activity [30]: 0.18 mol/mol; Activity [31]: 0.15 mol/mol |

Source: ChEMBL document CHEMBL2390929, “New nitric oxide donating 1,2,4-triazole/oxime hybrids: synthesis, investigation of anti-inflammatory, ulceroginic liability and antiproliferative activities” (Bioorg Med Chem, 2013)
